≈ marks a conversion by molar mass, not a printed value.
Experiments:
Streptococcus pneumoniae [1] = assay: Antibacterial activity against penicillin-susceptible Streptococcus pneumoniae after overnight incubation by agar dilution method; assay type: functional
How it was run: (§1)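 Agar dilution on Mueller-Hinton agar supplemented with 5% sheep blood. Inoculum 10^4 CFU/spot, incubated overnight at 35°C in ambient air. Test strains were clinical pneumococcal isolates. S. pneumoniae ATCC 49619 was included as the quality control strain in each run. MIC range, MIC50 and MIC90 were reported for each susceptibility category.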

Streptococcus pneumoniae [2] = assay: Antibacterial activity against penicillin-resistant Streptococcus pneumoniae after overnight incubation by agar dilution method; assay type: functional; how it was run: as §1
Streptococcus pneumoniae [3] = assay: Antibacterial activity against Streptococcus pneumoniae harboring erm(B) gene after overnight incubation by agar dilution method; assay type: functional
How it was run: (§2)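 Clinical isolates collected 1998–2008, with macrolide-resistance genes confirmed by PCR. MICs by agar dilution on Mueller-Hinton agar with 5% sheep blood. Inoculum 10^4 CFU/spot, incubated overnight at 35°C in ambient air. S. pneumoniae ATCC 49619 was the quality-control strain in every run.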

Streptococcus pneumoniae [4] = assay: Antibacterial activity against Streptococcus pneumoniae harboring erm(B) and mef(A) gene after overnight incubation by agar dilution method; assay type: functional; how it was run: as §2
Streptococcus pneumoniae [5] = assay: Antibacterial activity against Streptococcus pneumoniae harboring mutation in L4 ribosomal protein after overnight incubation by agar dilution method; assay type: functional; how it was run: as §2
Streptococcus pneumoniae [6] = assay: Antibacterial activity against quinolone-susceptible Streptococcus pneumoniae after overnight incubation by agar dilution method; assay type: functional; how it was run: as §1
Streptococcus pneumoniae [7] = assay: Antibacterial activity against quinolone-resistant Streptococcus pneumoniae after overnight incubation by agar dilution method; assay type: functional; how it was run: as §1
Streptococcus pneumoniae [8] = assay: Antibacterial activity against macrolide-resistant Streptococcus pneumoniae harboring mef(A) gene after overnight incubation by agar dilution method; assay type: functional
How it was run: (§3)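 Agar dilution MICs on Mueller-Hinton agar with 5% sheep blood. Inoculum 10^4 CFU/spot, incubated overnight at 35°C in ambient air. Clinical S. pneumoniae or group A streptococcal isolates; resistance genotypes (erm(B), erm(A), mef(A)/mef(E)) were assigned by PCR. S. pneumoniae ATCC 49619 served as QC strain in each run. Range, MIC50 and MIC90 reported per phenotype group.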

Streptococcus pneumoniae [9] = assay: Antibacterial activity against macrolide-resistant Streptococcus pneumoniae harboring erm(B) and mef(A) gene after overnight incubation by agar dilution method; assay type: functional; how it was run: as §3
Streptococcus pyogenes [10] = assay: Antibacterial activity against macrolide-susceptible Streptococcus pyogenes after overnight incubation by agar dilution method; assay type: functional
How it was run: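 Agar dilution on Mueller-Hinton agar supplemented with 5% sheep blood, inoculum 10^4 CFU/spot, read after overnight incubation at 35°C in ambient air. Clinical isolates with defined genotypes; S. pneumoniae ATCC 49619 quality control strain included in each run. MIC50/MIC90 are MICs inhibiting 50% and 90% of isolates.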

Streptococcus pyogenes [11] = assay: Antibacterial activity against Streptococcus pyogenes harboring erm(B) gene after overnight incubation by agar dilution method; assay type: functional; how it was run: as §2
Streptococcus pyogenes [12] = assay: Antibacterial activity against Streptococcus pyogenes harboring mutation in L4 ribosomal protein after overnight incubation by agar dilution method; assay type: functional; how it was run: as §2
Streptococcus pyogenes [13] = assay: Antibacterial activity against macrolide-resistant Streptococcus pyogenes harboring erm(A) gene after overnight incubation by agar dilution method; assay type: functional; how it was run: as §3
Streptococcus pneumoniae [14] = assay: Antibacterial activity against macrolide-resistant Streptococcus pneumoniae 24 harboring erm(B) gene after 14 passages and 10 compound-free subculturing by retest method; assay type: functional; details: Streptococcus pneumoniae, 24; read-out: MIC
How it was run: (§4)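 Multistep selection by daily serial passage in subinhibitory drug concentrations. Medium was cation-adjusted Mueller-Hinton broth plus 5% lysed horse blood. Each day the next inoculum came from the tube 1–2 dilutions below the MIC whose turbidity matched the growth control, for up to 50 days. Clone MICs by CLSI macrodilution; identity to the parent confirmed by SmaI PFGE.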

Streptococcus pneumoniae [15] = assay: Antibacterial activity against macrolide-resistant Streptococcus pneumoniae 3665 harboring mef(A) gene after 26 passages and 10 compound-free subculturing by retest method; assay type: functional
Streptococcus pneumoniae [16] = assay: Antibacterial activity against macrolide-resistant Streptococcus pneumoniae 1076 harboring erm(B) and mef(A) gene after 18 passages and 10 compound-free subculturing by retest method; assay type: functional; how it was run: as §4
Streptococcus pneumoniae [17] = assay: Antibacterial activity against macrolide-resistant Streptococcus pneumoniae 2686 harboring mutation in L4 ribosomal protein after 22 passages and 10 compound-free subculturing by retest method; assay type: functional
Streptococcus pneumoniae [18] = assay: Antibacterial activity against macrolide-resistant Streptococcus pneumoniae 24 harboring erm(B) gene after overnight incubation by agar dilution method; assay type: functional
Streptococcus pneumoniae [19] = assay: Antibacterial activity against macrolide-susceptible Streptococcus pneumoniae 7127 harboring S20N mutation in L4 ribosomal protein and A105V mutation in L22 ribosomal protein after 29 passages and 10 compound-free subculturing by retest method; assay type: functional
Streptococcus pneumoniae [20] = assay: Antibacterial activity against macrolide-susceptible Streptococcus pneumoniae 7127 harboring S20N mutation in L4 ribosomal protein and A105V mutation in L22 ribosomal protein after 38 passages and 10 compound-free subculturing by retest method; assay type: functional
Streptococcus pneumoniae [21] = assay: Antibacterial activity against macrolide-resistant Streptococcus pneumoniae 2686 harboring mutation in L4 ribosomal protein after overnight incubation by agar dilution method; assay type: functional
Streptococcus pyogenes [22] = assay: Antibacterial activity against macrolide-susceptible Streptococcus pyogenes 2132 after overnight incubation by agar dilution method
Streptococcus pyogenes [23] = assay: Antibacterial activity against macrolide-resistant Streptococcus pyogenes 2368 harboring erm(B) gene after overnight incubation by agar dilution method
Streptococcus pyogenes [24] = assay: Antibacterial activity against macrolide-resistant Streptococcus pyogenes 2011 harboring mef(A) gene after overnight incubation by agar dilution method
Streptococcus pyogenes [25] = assay: Antibacterial activity against macrolide-susceptible Streptococcus pyogenes 2132 after 50 passages following overnight incubation by agar dilution method
Streptococcus pyogenes [26] = assay: Antibacterial activity against macrolide-resistant Streptococcus pyogenes 2368 harboring erm(B) gene after 6 passages and 10 compound-free subculturing by retest method
Streptococcus pyogenes [27] = assay: Antibacterial activity against macrolide-resistant Streptococcus pyogenes 2094 harboring erm(A) gene after 43 passages and 10 compound-free subculturing by retest method
Streptococcus pyogenes [28] = assay: Antibacterial activity against macrolide-resistant Streptococcus pyogenes 2094 harboring erm(A) gene after 22 passages and 10 compound-free subculturing by retest method
Streptococcus pyogenes [29] = assay: Antibacterial activity against macrolide-resistant Streptococcus pyogenes 237 harboring mutation in L4 ribosomal protein after overnight incubation by agar dilution method
Streptococcus pyogenes [30] = assay: Antibacterial activity against macrolide-resistant Streptococcus pyogenes 2011 harboring mef(A) gene after 50 passages following overnight incubation by agar dilution method

## CCC[C@@H]1C[C@@H](C(=O)N[C@@H]([C@H]2O[C@H](SC)[C@H](O)[C@@H](O)[C@H]2O)[C@H](C)Cl)N(C)C1 [CLINDAMYCIN]
Streptococcus pneumoniae [1]
  MIC50: 0.06 µg/mL (≈ 0.141 µM)
  MIC90: > 64 µg/mL
Streptococcus pneumoniae [2]
  MIC50: 0.06 µg/mL (≈ 0.141 µM)
Streptococcus pneumoniae [3]
  MIC50: > 64 µg/mL
Streptococcus pneumoniae [4]
  MIC50: 0.06 µg/mL (≈ 0.141 µM)
Streptococcus pneumoniae [5]
  MIC50: 0.06 µg/mL (≈ 0.141 µM)
  MIC90: 0.125 µg/mL (≈ 0.294 µM)
Streptococcus pneumoniae [6]
  MIC50: 0.06 µg/mL (≈ 0.141 µM)
  MIC90: > 64 µg/mL
Streptococcus pneumoniae [7]
  MIC50: 0.03 µg/mL (≈ 0.0706 µM)
  MIC90: 64 µg/mL (≈ 151 µM)
Streptococcus pneumoniae [8]
  MIC50: 0.06 µg/mL (≈ 0.141 µM)
  MIC90: 0.06 µg/mL (≈ 0.141 µM)
Streptococcus pneumoniae [9]
  MIC50: 0.06 µg/mL (≈ 0.141 µM)
Streptococcus pyogenes [10]
  MIC50: 0.06 µg/mL (≈ 0.141 µM)
  MIC90: 0.06 µg/mL (≈ 0.141 µM)
Streptococcus pyogenes [11]
  MIC50: > 64 µg/mL
  MIC90: > 64 µg/mL
Streptococcus pyogenes [12]
  MIC: 0.06 µg/mL (≈ 0.141 µM)
Streptococcus pyogenes [13]
  MIC50: 0.125 µg/mL (≈ 0.294 µM)
  MIC90: 0.25 µg/mL (≈ 0.588 µM)
Streptococcus pneumoniae [14]
  MIC: > 64 µg/mL
Streptococcus pneumoniae [15]
  MIC: 0.03 µg/mL (≈ 0.0706 µM)
Streptococcus pneumoniae [16]
  MIC: > 64 µg/mL
Streptococcus pneumoniae [17]
  MIC: 0.03 µg/mL (≈ 0.0706 µM)
Streptococcus pneumoniae [18]
  MIC: > 64 µg/mL
Streptococcus pneumoniae [19]
  MIC: 0.06 µg/mL (≈ 0.141 µM)
Streptococcus pneumoniae [20]
  MIC: 0.03 µg/mL (≈ 0.0706 µM)
Streptococcus pneumoniae [21]
  MIC: 0.03 µg/mL (≈ 0.0706 µM)
Streptococcus pyogenes [22]
  MIC: 0.06 µg/mL (≈ 0.141 µM)
Streptococcus pyogenes [23]
  MIC: > 64 µg/mL
Streptococcus pyogenes [24]
  MIC: 0.06 µg/mL (≈ 0.141 µM)
Streptococcus pyogenes [25]
  MIC: 0.06 µg/mL (≈ 0.141 µM)
Streptococcus pyogenes [26]
  MIC: > 64 µg/mL
Streptococcus pyogenes [27]
  MIC: 0.06 µg/mL (≈ 0.141 µM)
Streptococcus pyogenes [28]
  MIC: > 64 µg/mL
Streptococcus pyogenes [29]
  MIC: 0.06 µg/mL (≈ 0.141 µM)
Streptococcus pyogenes [30]
  MIC: 0.06 µg/mL (≈ 0.141 µM)
